In PMC9804870 (Clinical Pharmacology in Drug Development, 2022):

Experiments:
[1] = tested on: BTK; conditions: cited from earlier work
[2] = tested on: gastric pH; conditions: cited from earlier work
[3] = tested on: CYP3A; conditions: has been reported; ref not given; cited from earlier work
[4] = Study 1; format: in vivo; conditions: human, plasma, oral, 100 mg
Outline: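 Healthy subjects, four-sequence crossover: 100 mg tablet or capsule fasted (>10 h). Period 3: tablet 30 min after high-fat meal (800–1000 calories), or fasted 2 h after 20 mg PPI following PPI 20 mg BID days −3 to −1. Plasma sampled predose to 24 h. Parent and metabolite by LC-MS/MS (1–1000, 5–5000 ng/mL). t½ noncompartmental (linear up log down).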

[5] = dose range of 75–250 mg; dose‐proportional; cited from earlier work
[6] = high permeability, low solubility; reduced solubility at higher pH; cited from earlier work

CC#CC(=O)NCCCC(=O)c1nc(-c2ccc(C(=O)Nc3ccccn3)cc2)c2c(N)nccn12 [ACP‐5862]
Potency with respect to BTK inhibition, less than acalabrutinib [1]: 50%

COc1ccc2[nH]c([S+]([O-])Cc3ncc(C)c(OC)c3C)nc2c1 (stereo not shown) [omeprazole]
Time needed to achieve maximum suppression of gastric pH [2]: 5 days

COCCCOc1ccnc(C[S+]([O-])c2nc3ccccc3[nH]2)c1C (stereo not shown) [Rabeprazole]
CYP3A inhibition in vitro [3]: weak inhibitor | Time needed to achieve maximum suppression of gastric pH [2]: 3 days

CC#CC(=O)N1CCC[C@H]1c1nc(-c2ccc(C(=O)Nc3ccccn3)cc2)c2c(N)nccn12 [Acalabrutinib]
half-life [4]: 2 to 3 h | Dose linearity of pharmacokinetics [5]: linear pharmacokinetics | Biopharmaceutical Classification System class [6]: class II
